According to paper PMC2899701 (Lipids, 2009):
In brackets after ≈: the same amount, converted by molar mass. Read-outs that look alike come from different tables or passages of the source. Each block holds one compound with its values, some of them ahead of it.

Legend:
[1] = system: Murine macrophages (RAW 264.7); assay: Toxicity to murine macrophages; format: cell-based; conditions: for IC50: RAW264.7, 48 h, read-out: Murine macrophages IC50; for Murine macrophages IC50: RAW 264.7, 48 h incubation, alamarBlue
Summary of the method: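 RAW 264.7 murine macrophages grown at 37 °C in RPMI 1640 with 10% FCS, penicillin (50 U/ml) and streptomycin (50 µg/ml). Cells exposed 48 h to a range of test compound concentrations (0.3 to 100 µg/ml, DMSO vehicle). Viability read with alamarBlue dye per manufacturer's protocol; IC50 derived from concentration series.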

[2] = system: L. donovani promastigotes; format: cell-based, Leishmania donovani (MHOM/ET67/L82 strain); conditions: for Therapeutic index IC50/EC50: IC50 murine macrophages / EC50 L. donovani promastigotes; for EC50: 48 h, read-out: L. donovani promastigotes EC50; for L. donovani promastigotes EC50: 48 h incubation, fatty acids in DMSO 0.6 to 25 μg/ml; for Effectiveness towards L. donovani (in words): promastigotes
Summary of the method: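 L. donovani MHOM/ET67/L82 promastigotes propagated in defined medium 199 with 10% heat-inactivated FCS, penicillin (50 U/ml) and streptomycin (50 µg/ml). Cultures given test fatty acids in DMSO over 0.6 to 25 µg/ml for 48 h. Cell population counted by Coulter counter; IC50/EC50 derived from the concentration series.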

[3] = biological target: leishmania DNA topoisomerase IB (LdTopIB) (Leishmania donovani, UniProt A0A3Q8IHS4+Q8WQM6); assay: DNA relaxation assay with recombinant LdTopIB; format: biochemical; conditions: concentrations as high as 1mM (gel not shown)
[4] = system: L. donovani promastigotes; conditions: cited from earlier work
[5] = system: L. donovani promastigotes; conditions: at levels of 100 μg/mL; cited from earlier work

EC50 ([2]; Leishmania donovani): 6.67 ± 1.42 µg/mL (≈ 25 µM)
Compound: CCCCCCCCCCC#CCCCCC(=O)O [Compound 1a, 6-Heptadecynoic acid]
IC50 ([1]; Mus musculus): 5.66 ± 0.92 µg/mL (≈ 21.2 µM)
Therapeutic index IC50/EC50 [2]: 0.85

EC50 ([2]; Leishmania donovani): 1.11 ± 0.28 µg/mL (≈ 3.6 µM)
Compound: CCCCCCCCCCCCCC#CCCCCC(=O)O [Compound 1b, 6-Icosynoic acid]
IC50 ([1]; Mus musculus): 5.35 ± 2.14 µg/mL (≈ 17.3 µM)
Therapeutic index IC50/EC50 [2]: 4.82

L. donovani promastigotes EC50 [2]: > 25 µg/mL
Compound: CCCCCCCCCC/C=C\CCCCC(=O)O [Compound 6a, (6Z)-Heptadecenoic acid]
Murine macrophages IC50 [1]: 11.86 ± 1.63 µg/mL

L. donovani promastigotes EC50 [2]: 5.67 ± 1.07 µg/mL
L. donovani promastigotes EC50 ([2]; listed as (6Z)-icosenoic acid): 5 to 6 µg/mL
Compound: CCCCCCCCCCCCC/C=C\CCCCC(=O)O [Compound 6b, (6Z)-Icosenoic acid]
Murine macrophages IC50 [1]: 28.20 ± 7.54 µg/mL
Therapeutic index IC50/EC50 [2]: 4.97

Second part, the compound before the results:

Compound: CCCCCCCCCCCCCCCCC(=O)O [Heptadecanoic (17:0), n-heptadecanoic acid]
Inhibition of the LdTOPIB enzyme (in words) [3]: did not inhibit the enzyme
Murine macrophages IC50 [1]: 14.18 ± 7.48 µg/mL
L. donovani promastigotes EC50 [2]: > 25 µg/mL
Effectiveness towards L. donovani (in words) [2]: not effective

Compound: CCCCCCCCCCCCCCCCCCCC(=O)O [Icosanoic (20:0), n-icosanoic acid]
Inhibition of the LdTOPIB enzyme (in words) [3]: did not inhibit the enzyme
Murine macrophages IC50 [1]: 21.93 ± 2.61 µg/mL
L. donovani promastigotes EC50 [2]: > 25 µg/mL
Effectiveness towards L. donovani (in words) [2]: not effective

Compound: CCCCCCCCCCCCCCCCOP(=O)([O-])OCC[N+](C)(C)C [miltefosine]
EC50 ([1]; Mus musculus, RAW264.7, read-out: EC50 against murine macrophages): 1950 nM
IC50 ([2]; Leishmania donovani, read-out: IC50 against L. donovani): 790 nM

Compound: CCCCCCCCCC(=O)O [n-Decanoic acid]
MIC against L. donovani promastigotes [4]: 1390 µM (≈ 239 µg/mL)
Inhibition of the motility of L. donovani promastigotes (in words) [5]: inhibited the motility

Compound: CCCCCCCCCCCC(=O)O [n-dodecanoic, n-dodecanoic acid]
Inhibition of the motility of L. donovani promastigotes (in words) [5]: inhibited the motility

Compound: CCCCCCCCCCCCCCCC(=O)O [n-hexadecanoic acids, n-hexadecanoic acid]
Inhibition of the motility of L. donovani promastigotes (in words) [5]: inhibited the motility

Compound: CCCCCCCCCCCCCCCCCC(=O)O [octadecanoic acid]
MIC against L. donovani promastigotes [4]: 180 µM (≈ 51.2 µg/mL)

Compound: CCCCCCCC/C=C\CCCCCCCC(=O)O [oleic acid]
MIC against L. donovani promastigotes [4]: 90 µM (≈ 25.4 µg/mL)
Inhibition of the motility of L. donovani promastigotes (in words) [5]: had no effect
